Test results reported in ChEMBL document CHEMBL2390929, “New nitric oxide donating 1,2,4-triazole/oxime hybrids: synthesis, investigation of anti-inflammatory, ulceroginic liability and antiproliferative activities” (Bioorg Med Chem, 2013).

Assays:
MDA-MB-468 = experiment: Cytotoxicity against human MDA-MB-468 cells assessed as cell growth at 10^-5 M after 48 hrs by SRB assay; format: functional; conditions: MDA-MB-468, 48 h, read-out: Activity
Summary of the method: (§1)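 NCI 60-cell-line primary one-dose screen across nine tumour subpanels. Compound added at a single concentration of 10^-5 M and cultures incubated 48 h. Endpoint was sulforhodamine B protein staining read spectrophotometrically, with growth expressed as percent of untreated control cells.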

Hs-578T = experiment: Cytotoxicity against human Hs578T cells assessed as cell growth at 10^-5 M after 48 hrs by SRB assay; format: functional; conditions: read-out: Activity; summary of the method: as §1
BT-549 = experiment: Cytotoxicity against human BT549 cells assessed as cell growth at 10^-5 M after 48 hrs by SRB assay; format: functional; conditions: BT-549, 48 h, read-out: Activity; summary of the method: as §1
MDA-MB-231 = experiment: Cytotoxicity against human MDA-MB-231 cells assessed as cell growth at 10^-5 M after 48 hrs by SRB assay; format: functional; conditions: MDA-MB-231, 48 h, read-out: Activity; summary of the method: as §1
SN12C = experiment: Cytotoxicity against human SN12C cells assessed as cell growth at 10^-5 M after 48 hrs by SRB assay; format: functional; conditions: read-out: Activity
Summary of the method: (§2)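 NCI-60 one-dose screen across nine tumour subpanels. Each agent added once at 10^-5 M, cultures incubated 48 h. Endpoint is sulforhodamine B protein staining read spectrophotometrically. Output is percent growth of treated cells relative to untreated controls.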

ACHN = experiment: Cytotoxicity against human ACHN cells assessed as cell growth at 10^-5 M after 48 hrs by SRB assay; format: functional; conditions: read-out: Activity; summary of the method: as §1
A498 = experiment: Cytotoxicity against human A498 cells assessed as cell growth at 10^-5 M after 48 hrs by SRB assay; format: functional; conditions: A498, 48 h, read-out: Activity; summary of the method: as §1
786-0 = experiment: Cytotoxicity against human 786-0 cells assessed as cell growth at 10^-5 M after 48 hrs by SRB assay; format: functional; conditions: 786-0, 48 h, read-out: Activity; summary of the method: as §1
OVCAR-4 = experiment: Cytotoxicity against human OVCAR4 cells assessed as cell growth at 10^-5 M after 48 hrs by SRB assay; format: functional; conditions: OVCAR-4, 48 h, read-out: Activity; summary of the method: as §1
UACC-62 = experiment: Cytotoxicity against human UACC62 cells assessed as cell growth at 10^-5 M after 48 hrs by SRB assay; format: functional; conditions: UACC-62, 48 h, read-out: Activity; summary of the method: as §2
IGROV-1 = experiment: Cytotoxicity against human IGROV1 cells assessed as cell growth at 10^-5 M after 48 hrs by SRB assay; format: functional; conditions: IGROV-1, 48 h, read-out: Activity; summary of the method: as §1
SK-MEL-28 = experiment: Cytotoxicity against human SK-MEL-28 cells assessed as cell growth at 10^-5 M after 48 hrs by SRB assay; format: functional; conditions: SK-MEL-28, 48 h, read-out: Activity; summary of the method: as §2
MDA-MB-435 = experiment: Cytotoxicity against human MDA-MB-435 cells assessed as cell growth at 10^-5 M after 48 hrs by SRB assay; format: functional; conditions: MDA-MB-435, 48 h, read-out: Activity; summary of the method: as §1
M14 = experiment: Cytotoxicity against human M14 cells assessed as cell growth at 10^-5 M after 48 hrs by SRB assay; format: functional; conditions: M14, 48 h, read-out: Activity; summary of the method: as §1
SNB-75 = experiment: Cytotoxicity against human SNB75 cells assessed as cell growth at 10^-5 M after 48 hrs by SRB assay; format: functional; conditions: SNB-75, 48 h, read-out: Activity; summary of the method: as §2
HCT-15 = experiment: Cytotoxicity against human HCT15 cells assessed as cell growth at 10^-5 M after 48 hrs by SRB assay; format: functional; conditions: HCT-15, 48 h, read-out: Activity; summary of the method: as §1
NCI-H460 = experiment: Cytotoxicity against human NCI-H460 cells assessed as cell growth at 10^-5 M after 48 hrs by SRB assay; format: functional; conditions: NCI-H460, 48 h, read-out: Activity; summary of the method: as §1
NCI-H23 = experiment: Cytotoxicity against human NCI-H23 cells assessed as cell growth at 10^-5 M after 48 hrs by SRB assay; format: functional; conditions: NCI-H23, 48 h, read-out: Activity; summary of the method: as §1
HOP-62 = experiment: Cytotoxicity against human HOP62 cells assessed as cell growth at 10^-5 M after 48 hrs by SRB assay; format: functional; conditions: HOP-62, 48 h, read-out: Activity; summary of the method: as §1
K562 = experiment: Cytotoxicity against human K562 cells assessed as cell growth at 10^-5 M after 48 hrs by SRB assay; format: functional; conditions: K562, 48 h, read-out: Activity; summary of the method: as §1
HL-60(TB) = experiment: Cytotoxicity against human HL-60(TB) cells assessed as cell growth at 10^-5 M after 48 hrs by SRB assay; format: functional; conditions: HL-60, 48 h, read-out: Activity
Summary of the method: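 NCI 60-cell-line one-dose screen: compound added to cultures at a single concentration of 10^-5 M, incubated 48 h. End point by sulforhodamine B protein staining, read spectrophotometrically. Value is percent growth of treated cells relative to untreated control cells.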

Rattus norvegicus [1] = experiment: Antiinflammatory activity in albino rat assessed as inhibition of carrageenan-induced paw edema at 0.28 mmol/kg, po after 4 hrs relative to control; format: functional
Summary of the method: (§3)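 Adult male albino rats (120–140 g), four per group, fasted 24 h with water allowed. Test agent suspended in 0.5% w/v aqueous CMC and given orally at 0.28 mmol/kg; controls received CMC alone. After 30 min, 0.1 mL fresh 1% carrageenan in saline was injected subplantar into the right hind paw and saline into the left. Paw thickness was measured by Vernier caliper; % inhibition = [(VR−VL)control − (VR−VL)treated]/(VR−VL)control ×100. Mean ± SEM, one-way ANOVA.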

Rattus norvegicus [2] = experiment: Antiinflammatory activity in albino rat assessed as inhibition of carrageenan-induced paw edema at 0.28 mmol/kg, po after 3 hrs relative to control; format: functional; summary of the method: as §3
Rattus norvegicus [3] = experiment: Antiinflammatory activity in albino rat assessed as inhibition of carrageenan-induced paw edema at 0.28 mmol/kg, po after 2 hrs relative to control; format: functional; summary of the method: as §3
Rattus norvegicus [4] = experiment: Antiinflammatory activity in albino rat assessed as inhibition of carrageenan-induced paw edema at 0.28 mmol/kg, po after 1 hr relative to control; format: functional; summary of the method: as §3
[5] = Induction of nitric oxide release in phosphate buffer at pH 7.4 at 0.1 mM after 6 hrs by Griess method in presence of 0.5 mM of N-acetylcysteine; format: physicochemical; conditions: pH 7.4, 6 h, 100 µM
Summary of the method: (§4)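 Compound in DMF diluted to final 10^-4 M in 1:1 50 mM phosphate buffer pH 7.4/MeOH with 5×10^-4 M N-acetylcysteine, 37 °C. Aliquot mixed with Griess reagent, 10 min at room temperature, A546 read. Nitrite quantified against sodium nitrite standards (10–80 nmol/mL); NO expressed as mol/mol. n = 4 reaction mixtures per compound.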

[6] = Induction of nitric oxide release in phosphate buffer at pH 7.4 at 0.1 mM after 2 hrs by Griess method in presence of 0.5 mM of N-acetylcysteine; format: physicochemical; conditions: pH 7.4, 2 h, 100 µM; summary of the method: as §4
[7] = Induction of nitric oxide release in phosphate buffer at pH 7.4 at 0.1 mM after 3 hrs by Griess method in presence of 0.5 mM of N-acetylcysteine; format: physicochemical; conditions: pH 7.4, 3 h, 100 µM; summary of the method: as §4
[8] = Induction of nitric oxide release in phosphate buffer at pH 7.4 at 0.1 mM after 1 hr by Griess method in presence of 0.5 mM of N-acetylcysteine; format: physicochemical; conditions: pH 7.4, 1 h, 100 µM; summary of the method: as §4

Compound `COc1ccc(-c2nnc(SC/C(=N/O)c3ccccc3)n2-c2ccccc2)cc1` has a growth at 10 µM (MDA-MB-468) of 96.5%, a growth at 10 µM (Hs-578T) of 107% and a growth at 10 µM (BT-549) of 90.5%. For the same compound, the growth at 10 µM (MDA-MB-231) was 117%, the growth at 10 µM (SN12C) was 97.9% and the growth at 10 µM (ACHN) was 107%. For the same compound, the growth at 10 µM (A498) was 73.8%, the growth at 10 µM (786-0) was 93.3% and the growth at 10 µM (OVCAR-4) was 86.4%. For the same compound, the growth at 10 µM (UACC-62) was 94.3%, the growth at 10 µM (IGROV-1) was 101% and the growth at 10 µM (SK-MEL-28) was 117%. For the same compound, the growth at 10 µM (MDA-MB-435) was 102%, the growth at 10 µM (M14) was 106% and the growth at 10 µM (SNB-75) was 103%. The growth at 10 µM (HCT-15) was 95.1%, the growth at 10 µM (NCI-H460) was 106% and the growth at 10 µM (NCI-H23) was 106%. The growth at 10 µM (HOP-62) was 111%, the growth at 10 µM (K562) was 82.1% and the growth at 10 µM (HL-60(TB)) was 95.9%. For the same compound, the inhibition in vivo at 280 µmol/kg (Rattus norvegicus [1]) was 80%, the inhibition in vivo at 280 µmol/kg (Rattus norvegicus [2]) was 63% and the inhibition in vivo at 280 µmol/kg (Rattus norvegicus [3]) was 63%. For the same compound, the inhibition in vivo at 280 µmol/kg (Rattus norvegicus [4]) was 58%, the Activity [5] was 0.12 mol/mol and the Activity [6] was 0.08 mol/mol. The Activity [7] was 0.09 mol/mol and the Activity [8] was 0.08 mol/mol.
Work on `C=CCn1c(SC/C(=N\O)c2ccccc2)nnc1-c1ccc(OC)c(OC)c1` yielded a growth at 10 µM (MDA-MB-468) of 105%, a growth at 10 µM (Hs-578T) of 97.3% and a growth at 10 µM (BT-549) of 124%. For the same compound, the growth at 10 µM (MDA-MB-231) was 94.4%, the growth at 10 µM (SN12C) was 98.2% and the growth at 10 µM (ACHN) was 97.8%. It also gave a growth at 10 µM (A498) of 97.4%, a growth at 10 µM (786-0) of 119% and a growth at 10 µM (OVCAR-4) of 91%. It also gave a growth at 10 µM (UACC-62) of 99.9%, a growth at 10 µM (IGROV-1) of 97.6% and a growth at 10 µM (SK-MEL-28) of 99%. The growth at 10 µM (MDA-MB-435) was 105%, the growth at 10 µM (M14) was 123% and the growth at 10 µM (SNB-75) was 86.9%. For the same compound, the growth at 10 µM (HCT-15) was 99%, the growth at 10 µM (NCI-H460) was 105% and the growth at 10 µM (NCI-H23) was 91.5%. For the same compound, the growth at 10 µM (HOP-62) was 92.2%, the growth at 10 µM (K562) was 90.8% and the growth at 10 µM (HL-60(TB)) was 72.3%. The inhibition in vivo at 280 µmol/kg (Rattus norvegicus [1]) was 78%, the inhibition in vivo at 280 µmol/kg (Rattus norvegicus [2]) was 58% and the inhibition in vivo at 280 µmol/kg (Rattus norvegicus [3]) was 57%. It also gave an inhibition in vivo at 280 µmol/kg (Rattus norvegicus [4]) of 53%, an Activity [5] of 0.13 mol/mol and an Activity [6] of 0.15 mol/mol. It also gave an Activity [7] of 0.17 mol/mol and an Activity [8] of 0.09 mol/mol.
In the case of `O/N=C(/CSc1nnc(-c2ccccc2)n1-c1ccccc1)c1ccccc1`, the growth at 10 µM (MDA-MB-468) is reported as 93%, the growth at 10 µM (Hs-578T) is reported as 82.9% and the growth at 10 µM (BT-549) is reported as 111%. For the same compound, the growth at 10 µM (MDA-MB-231) was 68.4%, the growth at 10 µM (SN12C) was 99.7% and the growth at 10 µM (ACHN) was 117%. The growth at 10 µM (A498) was 49.5%, the growth at 10 µM (786-0) was 109% and the growth at 10 µM (OVCAR-4) was 86.6%. It also gave a growth at 10 µM (UACC-62) of 87.7%, a growth at 10 µM (IGROV-1) of 108% and a growth at 10 µM (SK-MEL-28) of 118%. For the same compound, the growth at 10 µM (MDA-MB-435) was 97.5%, the growth at 10 µM (M14) was 103% and the growth at 10 µM (SNB-75) was 115%. The growth at 10 µM (HCT-15) was 101%, the growth at 10 µM (NCI-H460) was 97.3% and the growth at 10 µM (NCI-H23) was 103%. For the same compound, the growth at 10 µM (HOP-62) was 109%, the growth at 10 µM (K562) was 74.6% and the growth at 10 µM (HL-60(TB)) was 92.2%. The inhibition in vivo at 280 µmol/kg (Rattus norvegicus [1]) was 79%, the inhibition in vivo at 280 µmol/kg (Rattus norvegicus [2]) was 65% and the inhibition in vivo at 280 µmol/kg (Rattus norvegicus [3]) was 63%. The inhibition in vivo at 280 µmol/kg (Rattus norvegicus [4]) was 60%, the Activity [5] was 0.09 mol/mol and the Activity [6] was 0.1 mol/mol. For the same compound, the Activity [7] was 0.12 mol/mol and the Activity [8] was 0.06 mol/mol.
